Assay [1] in a line: Inhibition of Yersinia pestis Protein tyrosine phosphatase TC. In outline:
(§1)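 p-NPP hydrolysis at room temperature in 50 mM 3,3-dimethylglutarate pH 7.0, 1 mM EDTA, 50 mM NaCl, 10% DMSO. Substrate was held at Km: Yersinia PTP 2.9, PTP1B 2.0, TCPTP 2.1, CD45 7.0 mM. Initial rates came from absorbance at 405 nm, 10–130 s after mixing. IC50 was obtained by Dixon analysis.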

A short description of assay [2]: Inhibition of Yersinia pestis protein tyrosine phosphatase 1B. In outline: as §1
Assay [3] can be described thus: Inhibition of Yersinia pestis protein tyrosine phosphatase. The method, boiled down: as §1
For assay [4], the system named is Yersinia pestis. The experiment in a line: Inhibition of Yersinia pestis protein tyrosine phosphatase at 10 uM. In outline: (§2)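 Single-concentration percent inhibition screen with p-NPP substrate, 2.9 mM for Yersinia PTP and 2.0 mM for PTP1B. Buffer was 50 mM 3,3-dimethylglutarate pH 7.0 with 1 mM EDTA, 50 mM NaCl and 10% DMSO, at room temperature. Initial hydrolysis rates were read at 405 nm from 10 to 130 s.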

The nature of assay [5]: Inhibition of Yersinia pestis protein tyrosine phosphatase CD45. In outline:
as §1

For assay [6], the system named is Yersinia pestis. The experiment in a line: Inhibition of Yersinia pestis protein tyrosine phosphatase at 100 uM. In outline:
as §2

Regarding `O=C(O)C(=O)c1ccc(-n2cc(C(=O)N[C@@H](Cc3c[nH]c4ccccc34)Cn3cc(-c4cccc(-c5cn(C[C@H](Cc6c[nH]c7ccccc67)NC(=O)c6cn(-c7ccc(C(=O)C(=O)O)cc7)nn6)nn5)c4)nn3)nn2)cc1`, the IC50 (as a rule, the midpoint of a concentration-inhibition curve) in assay [1] is 1.8 µM; in assay [2], 4.1 µM; in assay [3], 1.3 µM; in assay [5], 8.5 µM. Further, the inhibition (commonly the percentage by which the read-out fell short of the control) in the assay with Yersinia pestis [4] is more than 60%.
For the compound `O=C(O)C(=O)c1ccc(-n2cc(-c3ccc(-c4ccccc4)cc3)nn2)cc1`, the IC50 in assay [2] amounted to 84 µM; in assay [3], 45 µM.
Regarding `C#Cc1ccc(C#C)cc1`, in the assay with Yersinia pestis [6], the inhibition was more than 60%.
On to `COc1ccc2cc(-c3cn(C[C@H](Cc4c[nH]c5ccccc45)NC(=O)c4cn(-c5ccc(C(=O)C(=O)O)cc5)nn4)nn3)ccc2c1`, for which the concentration for half-maximal inhibition (IC50) in assay [1] was 2.6 µM; in assay [2] it was 5.7 µM; in assay [3], 2.1 µM; in assay [5], 16.8 µM. In the assay with Yersinia pestis [4], this compound had an inhibition of more than 60%.
Take `O=C(O)C(=O)c1ccc(-n2cc(-c3cccc(-c4cn(-c5ccc(C(=O)C(=O)O)cc5)nn4)c3)nn2)cc1`: the half-maximal inhibitory concentration (IC50) in assay [2] worked out at 77 µM; in assay [3] it was 25 µM.
Regarding `Cc1ccc(S(=O)(=O)c2cn(C[C@H](Cc3c[nH]c4ccccc34)NC(=O)c3cn(-c4ccc(C(=O)C(=O)O)cc4)nn3)nn2)cc1`, the IC50 in assay [1] was found to be 2.6 µM; in assay [2] it was 7.4 µM; in assay [3] it was 2.1 µM; in assay [5] it was 15.8 µM. The same compound yielded an inhibition with Yersinia pestis [4] of more than 60%.
`C#Cc1ccc(-c2ccccc2)cc1` yielded an inhibition in the assay with Yersinia pestis [6] of more than 60%.
Still for that read-out and setting: under `C#CC(=O)N[C@H](CO)Cc1c[nH]c2ccccc12` stands more than 60%.
For the compound `O=C(O)C(=O)c1ccc(-n2cc(C(=O)N[C@H](CO)Cc3c[nH]c4ccccc34)nn2)cc1`, the results for the IC50 in assay [2] and in assay [3] were 500 µM and 58 µM, respectively.
In the assay on Yersinia pestis [6], `C#Cc1cccc(C#C)c1` had an inhibition of more than 60%.
On to `O=C(O)C(=O)c1ccc(-n2cc(C(=O)N[C@@H](Cc3c[nH]c4ccccc34)Cn3cc(-c4ccc(-c5cn(C[C@H](Cc6c[nH]c7ccccc67)NC(=O)c6cn(-c7ccc(C(=O)C(=O)O)cc7)nn6)nn5)cc4)nn3)nn2)cc1`, for which the concentration for half-maximal inhibition (IC50) in assay [1] was 0.71 µM; in assay [2], 2.1 µM; in assay [3] it was 0.55 µM; in assay [5] it was 8.4 µM. In the assay with Yersinia pestis [4], this compound gave an inhibition of more than 60%.
